Data: ChEMBL document CHEMBL4813913, “In vitro identification of imidazo[1,2-a]pyrazine-based antileishmanial agents and evaluation of L. major casein kinase 1 inhibition” (Eur J Med Chem, 2021)

What was measured:
Leishmania amazonensis = test: Antileishmanial activity against amastigote stage Leishmania amazonensis (MHOM/BR/73/M2269) infected in mouse RAW264.7 cells assessed as reduction in parasitic proliferation measured by SYBR Green 1 dye based fluorescence assay; assay type: functional, organism-based; settings: MHOM/BR/73/M2269, RAW264.7
Method in brief: (§1)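 RAW 264.7 macrophages seeded at 100,000 cells/well in DMEM with 10% heat-inactivated FBS, 24 h at 37 °C, 5% CO₂. Infected with plateau-phase promastigotes (parasite:macrophage 16:1) for 24 h. Compounds serially diluted, final 391 nM–100 μM. Amastigote viability read by SYBR Green I after lysis and 3 freeze-thaw cycles. IC50 by nonlinear regression against excipient-treated controls. Miltefosine reference.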

Leishmania braziliensis = test: Antileishmanial activity against amastigote stage of Leishmania braziliensis (MHOM/BR/75/M2903b) infected in mouse RAW264.7 cells assessed as reduction in parasitic proliferation measured by SYBR Green 1 dye based fluorescence assay; assay type: functional, organism-based; method in brief: as §1
[1] = Selectivity index, ratio of CC50 for mouse RAW264.7 cells to IC50 for amastigote stage of Leishmania amazonensis (MHOM/BR/73/M2269) infected in mouse RAW264.7 cells; assay type: toxicity, cell-based; settings: read-out: Ratio CC50/IC50
Method in brief: (§2)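 Selectivity index is CC50 on RAW 264.7 or MRC-5 cells divided by IC50 on intracellular amastigotes.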

[2] = Selectivity index, ratio of CC50 for human MRC5 cells to IC50 for amastigote stage of Leishmania braziliensis (MHOM/BR/75/M2903b) infected in mouse RAW264.7 cells; assay type: toxicity, cell-based; settings: read-out: Ratio CC50/IC50; method in brief: as §2
Leishmania infantum = test: Antileishmanial activity against amastigote stage of Leishmania infantum (MHOM/FR/2008/LEM5700) infected in mouse RAW264.7 cells assessed as reduction in parasitic proliferation measured by SYBR Green 1 dye based fluorescence assay; assay type: functional, organism-based; settings: MHOM/FR/2008/LEM5700, RAW264.7; method in brief: as §1
Leishmania donovani = test: Antileishmanial activity against amastigote stage of Leishmania donovani (MHOM/ET/67/HU3) infected in mouse RAW264.7 cells assessed as reduction in parasitic proliferation measured by SYBR Green 1 dye based fluorescence assay; assay type: functional, organism-based; settings: MHOM/ET/67/HU3, RAW264.7; method in brief: as §1
[3] = Selectivity index, ratio of CC50 for human MRC5 cells to IC50 for amastigote stage of Leishmania infantum (MHOM/FR/2008/LEM5700) infected in mouse RAW264.7 cells; assay type: toxicity, cell-based; settings: read-out: Ratio CC50/IC50; method in brief: as §2
[4] = Selectivity index, ratio of CC50 for human MRC5 cells to IC50 for amastigote stage of Leishmania donovani (MHOM/ET/67/HU3) infected in mouse RAW264.7 cells; assay type: toxicity, cell-based; settings: read-out: Ratio CC50/IC50; method in brief: as §2
[5] = Toxicity against Galleria mellonella larva assessed as cuticular darkening at 50 mg/kg measured for 7 days; assay type: organism-based; settings: in vivo, 168 h, time 7 day
Method in brief: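 G. mellonella larvae (6th stage, 260–320 mg), groups of ten. Injected in the 4th left pro-leg with 10 μL at 10–50 mg/kg; controls got PBS/DMSO (DMSO <40%). Kept in the dark at 37 °C. Survival and cuticular darkening scored daily for 7 days; death taken as no movement on stimulus. Kaplan-Meier with log-rank test; two independent experiments.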

CDK2/Cyclin A2 = CDK2/Cyclin A2 (Homo sapiens, UniProt P24941); test: Inhibition of human CDK2/ cyclinA using histone H1 as substrate in presence of ATP measured after 30 mins by ADP-Glo assay; assay type: protein-complex assay
[6] = target: Cyclin-dependent kinase 5/CDK5 activator 1 (Homo sapiens, UniProt Q00535); test: Inhibition of human recombinant CDK5/ p25 expressed in bacterial expression system using histone H1 as substrate in presence of ATP measured after 30 mins by ADP-Glo assay
CDK9/cyclin T1 [7] = target: T1, CDK9/cyclin T1 (Homo sapiens, UniProt P50750); test: Inhibition of human recombinant CDK9/CyclinT expressed in baculovirus infected Sf9 cells using YSPTSPSYSPTSPSYSPTSPSKKK as substrate in presence of ATP measured after 30 mins by ADP-Glo assay
[8] = target: Dual specificity protein kinase CLK1 (Mus musculus, UniProt P22518); test: Inhibition of recombinant mouse CLK1 expressed in bacteria using GRSRSRSRSRSR as substrate in presence of ATP measured after 30 mins by ADP-Glo assay
[9] = target: Serine/threonine-protein kinase pim-1 (Homo sapiens, UniProt P11309); test: Inhibition of recombinant human PIM1 expressed in bacteria using histone H1 as substrate in presence of ATP measured after 30 mins by ADP-Glo assay; settings: 0.5 h
Aurora kinase B [10] = target: T2, Aurora kinase B (Homo sapiens, UniProt Q96GD4); test: Inhibition of recombinant human AURKB expressed in baculovirus infected Sf9 cells using MBP as substrate in presence of ATP measured after 30 mins by ADP-Glo assay; settings: sf9, 0.5 h
[11] = target: T3, Dual specificity tyrosine-phosphorylation-regulated kinase 1A (Rattus norvegicus, UniProt Q63470); test: Inhibition of recombinant rat DYRK1A (1 to 499 ) expressed in bacterial expression system using KKISGRLSPIMTEQ as substrate in presence of ATP measured after 30 mins by ADP-Glo assay; settings: 0.5 h
[12] = Inhibition of recombinant Leishmania major CK1.2 expressed in bacterial expression system using RRKHAAIGSpAYSITA as substrate in presence of [gamma-33P]ATP by radiometric assay
CDK9/cyclin T1 [13] = target: T1, CDK9/cyclin T1; test: Inhibition of human recombinant CDK9/CyclinT expressed in baculovirus infected Sf9 cells using YSPTSPSYSPTSPSYSPTSPSKKK as substrate in presence of [gamma-33P]ATP by radiometric assay
[14] = target: Receptor-interacting serine/threonine-protein kinase 3 (Homo sapiens, UniProt Q9Y572); test: Inhibition of recombinant human RIPK3 expressed in baculovirus infected Sf9 cells using MBP as substrate in presence of [gamma-33P]ATP by radiometric assay
Aurora kinase B [15] = target: T2, Aurora kinase B; test: Inhibition of recombinant human AURKB expressed in baculovirus infected Sf9 cells using MBP as substrate in presence of [gamma-33P]ATP measured by radiometric assay
[16] = target: T3, Dual specificity tyrosine-phosphorylation-regulated kinase 1A; test: Inhibition of recombinant rat DYRK1A (1 to 499 ) expressed in bacterial expression system using KKISGRLSPIMTEQ as substrate in presence of [gamma-33P]ATP measured by radiometric assay; settings: for inhibition (INH): rat

T1 sequence (O60563 whole entry): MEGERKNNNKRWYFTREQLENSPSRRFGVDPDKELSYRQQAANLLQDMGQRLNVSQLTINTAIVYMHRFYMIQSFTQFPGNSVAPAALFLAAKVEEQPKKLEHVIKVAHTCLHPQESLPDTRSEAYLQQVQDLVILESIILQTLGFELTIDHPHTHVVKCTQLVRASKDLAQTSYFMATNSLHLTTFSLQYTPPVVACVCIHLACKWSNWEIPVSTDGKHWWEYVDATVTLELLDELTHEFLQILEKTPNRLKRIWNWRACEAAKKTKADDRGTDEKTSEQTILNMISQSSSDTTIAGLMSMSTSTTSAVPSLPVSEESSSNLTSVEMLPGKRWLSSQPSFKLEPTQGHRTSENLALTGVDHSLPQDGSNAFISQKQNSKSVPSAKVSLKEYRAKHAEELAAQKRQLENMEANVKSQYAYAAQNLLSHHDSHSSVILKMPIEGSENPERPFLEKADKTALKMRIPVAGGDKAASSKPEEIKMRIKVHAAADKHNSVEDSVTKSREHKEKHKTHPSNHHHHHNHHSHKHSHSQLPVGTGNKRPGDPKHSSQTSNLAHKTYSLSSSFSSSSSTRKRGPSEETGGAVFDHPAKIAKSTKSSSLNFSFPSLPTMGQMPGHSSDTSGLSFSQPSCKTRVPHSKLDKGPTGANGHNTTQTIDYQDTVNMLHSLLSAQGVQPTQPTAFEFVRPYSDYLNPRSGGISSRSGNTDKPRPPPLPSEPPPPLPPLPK
T1 sequence (P50750 whole entry): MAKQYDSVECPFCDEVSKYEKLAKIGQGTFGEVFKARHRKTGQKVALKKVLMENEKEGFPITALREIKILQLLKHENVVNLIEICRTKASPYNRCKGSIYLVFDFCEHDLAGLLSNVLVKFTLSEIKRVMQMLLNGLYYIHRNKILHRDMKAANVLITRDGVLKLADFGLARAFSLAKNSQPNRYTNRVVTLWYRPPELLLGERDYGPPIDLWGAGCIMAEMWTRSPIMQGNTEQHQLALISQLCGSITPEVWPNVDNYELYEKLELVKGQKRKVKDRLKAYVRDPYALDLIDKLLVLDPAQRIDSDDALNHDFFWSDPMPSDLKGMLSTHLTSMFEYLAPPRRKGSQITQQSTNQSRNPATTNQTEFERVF
Chain of Dual specificity protein kinase CLK1 (P22518 whole entry): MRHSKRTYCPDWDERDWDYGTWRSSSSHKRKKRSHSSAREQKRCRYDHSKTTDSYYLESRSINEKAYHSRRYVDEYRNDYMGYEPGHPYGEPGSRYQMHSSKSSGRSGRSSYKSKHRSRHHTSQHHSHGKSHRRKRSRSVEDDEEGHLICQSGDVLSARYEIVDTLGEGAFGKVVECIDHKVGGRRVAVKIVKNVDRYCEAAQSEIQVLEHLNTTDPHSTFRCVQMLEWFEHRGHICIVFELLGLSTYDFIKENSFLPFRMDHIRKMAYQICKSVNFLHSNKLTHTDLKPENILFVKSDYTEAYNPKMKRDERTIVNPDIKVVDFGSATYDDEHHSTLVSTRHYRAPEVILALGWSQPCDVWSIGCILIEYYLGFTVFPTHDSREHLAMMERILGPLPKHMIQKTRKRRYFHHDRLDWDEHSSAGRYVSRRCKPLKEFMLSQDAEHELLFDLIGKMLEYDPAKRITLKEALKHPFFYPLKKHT
Chain of Cyclin-dependent kinase 5/CDK5 activator 1 (Q00535 whole entry): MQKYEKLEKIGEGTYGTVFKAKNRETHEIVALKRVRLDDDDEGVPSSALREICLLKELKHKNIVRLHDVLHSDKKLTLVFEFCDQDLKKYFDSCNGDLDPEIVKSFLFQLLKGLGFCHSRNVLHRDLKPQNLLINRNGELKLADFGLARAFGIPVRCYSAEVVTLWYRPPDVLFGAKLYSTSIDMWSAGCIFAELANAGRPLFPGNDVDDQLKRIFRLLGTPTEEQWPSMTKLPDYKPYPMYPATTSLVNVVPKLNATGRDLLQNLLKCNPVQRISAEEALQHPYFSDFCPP
Chain of Cyclin-dependent kinase 5/CDK5 activator 1 (Q15078 whole entry, further chain): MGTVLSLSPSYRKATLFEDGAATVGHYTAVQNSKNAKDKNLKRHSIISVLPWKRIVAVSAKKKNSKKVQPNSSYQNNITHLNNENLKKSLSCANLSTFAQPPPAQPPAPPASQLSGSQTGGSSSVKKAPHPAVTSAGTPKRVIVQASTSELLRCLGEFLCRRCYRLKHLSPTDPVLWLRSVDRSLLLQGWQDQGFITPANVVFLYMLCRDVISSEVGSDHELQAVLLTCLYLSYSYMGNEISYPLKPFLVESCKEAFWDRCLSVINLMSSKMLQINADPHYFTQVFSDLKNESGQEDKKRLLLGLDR
Chain of Receptor-interacting serine/threonine-protein kinase 3 (Q9Y572 whole entry): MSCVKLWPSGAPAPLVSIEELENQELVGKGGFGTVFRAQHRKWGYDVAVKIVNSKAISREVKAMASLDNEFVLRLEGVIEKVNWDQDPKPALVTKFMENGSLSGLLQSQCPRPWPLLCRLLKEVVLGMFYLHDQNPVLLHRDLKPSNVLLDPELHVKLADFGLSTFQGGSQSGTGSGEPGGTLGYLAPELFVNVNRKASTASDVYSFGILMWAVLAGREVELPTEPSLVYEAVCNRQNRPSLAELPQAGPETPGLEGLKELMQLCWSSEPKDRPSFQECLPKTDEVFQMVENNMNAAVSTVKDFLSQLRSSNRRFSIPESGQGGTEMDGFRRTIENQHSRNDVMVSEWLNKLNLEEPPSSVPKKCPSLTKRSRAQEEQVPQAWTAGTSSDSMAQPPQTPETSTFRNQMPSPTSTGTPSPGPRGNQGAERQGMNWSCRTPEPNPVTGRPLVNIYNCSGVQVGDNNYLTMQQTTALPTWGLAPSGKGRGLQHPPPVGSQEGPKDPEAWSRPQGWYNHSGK
T2 sequence (Q96GD4 whole entry): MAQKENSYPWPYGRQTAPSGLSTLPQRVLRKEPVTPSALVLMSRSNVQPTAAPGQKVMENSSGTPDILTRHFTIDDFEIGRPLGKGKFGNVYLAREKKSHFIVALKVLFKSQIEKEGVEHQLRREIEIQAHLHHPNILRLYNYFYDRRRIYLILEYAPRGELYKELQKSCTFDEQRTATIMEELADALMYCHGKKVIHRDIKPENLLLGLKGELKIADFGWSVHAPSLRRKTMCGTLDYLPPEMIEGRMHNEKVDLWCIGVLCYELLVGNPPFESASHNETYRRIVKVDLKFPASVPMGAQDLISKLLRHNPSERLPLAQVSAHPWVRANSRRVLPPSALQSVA
Chain of Serine/threonine-protein kinase pim-1 (P11309 whole entry): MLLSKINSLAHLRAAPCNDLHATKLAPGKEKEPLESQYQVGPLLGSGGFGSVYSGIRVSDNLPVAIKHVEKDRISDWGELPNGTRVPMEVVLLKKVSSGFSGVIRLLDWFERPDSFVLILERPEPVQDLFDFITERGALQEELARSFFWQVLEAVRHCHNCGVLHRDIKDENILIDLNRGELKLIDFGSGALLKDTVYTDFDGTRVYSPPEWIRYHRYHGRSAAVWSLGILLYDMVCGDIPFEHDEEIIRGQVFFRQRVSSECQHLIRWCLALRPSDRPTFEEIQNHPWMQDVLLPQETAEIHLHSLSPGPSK

Structure (SMILES) | IC50 (Leishmania amazonensis) | IC50 (Leishmania braziliensis) | selectivity ratio [1] | selectivity ratio [2] | IC50 (Leishmania infantum) | IC50 (Leishmania donovani) | selectivity ratio [3] | selectivity ratio [4] | Activity [5] | IC50 (CDK2/Cyclin A2) | IC50 [6] | IC50 (CDK9/cyclin T1 [7]) | IC50 [8] | inhibition (INH) [9] | inhibition (INH) (Aurora kinase B [10]) | IC50 [12] | IC50 (CDK9/cyclin T1 [13]) | inhibition (INH) [14] | inhibition (INH) (Aurora kinase B [15]) | inhibition (INH) [16] | further results
CN(C)c1nccn2c(-c3ccncc3)c(-c3ccc(F)cc3)nc12 | 28.4 µM | 57.9 µM | 1.5 | 1.7 | 12.8 µM | 2.74 µM | 7.8 | 36.5 | Non-Toxic | > 10 µM | > 10 µM | > 10 µM | > 10 µM | Not Active | Not Active |  |  |  |  |  | inhibition (INH) [11]: Not Active
CN(C)c1nccn2c(-c3cncnc3)c(-c3ccc(F)cc3)nc12 | > 50 µM | 22.8 µM |  | 4.4 | > 50 µM | > 50 µM |  |  | Non-Toxic | > 10 µM | > 10 µM | > 10 µM | > 10 µM | Not Active | Not Active |  |  |  |  |  | inhibition (INH) [11]: Not Active
CSc1nccc(-c2c(-c3ccc(F)cc3)nc3c(Cl)nccn23)n1 | > 100 µM | 74 µM |  | 1.1 | > 100 µM | > 100 µM |  |  | Non-Toxic |  |  |  |  |  |  | > 10 µM | > 10 µM | Not Active | Not Active | Not Active | 
CN(C)c1nccn2c(-c3ccnc(N)n3)c(-c3ccccc3)nc12 | 23.4 µM | 56.5 µM | 1.9 | 1 | > 100 µM | > 100 µM |  |  | Non-Toxic |  |  |  |  |  |  | 0.035 µM | > 10 µM | Not Active | Not Active | Not Active | 
CN(C)c1nccn2c(-c3cnn(C)c3)c(-c3ccc(F)cc3)nc12 | > 25 µM | > 25 µM | 0.6 | 4 | 2.6 µM | 1.27 µM | 38.5 | 78.7 | Non-Toxic | > 10 µM | > 10 µM | > 10 µM | > 10 µM | Not Active | Not Active |  |  |  |  |  | inhibition (INH) [11]: Not Active
CN(C)c1nccn2c(-c3ccc4[nH]ncc4c3)c(-c3ccc(F)cc3)nc12 | > 12.5 µM | > 12.5 µM | 0.6 | 2 | 12.9 µM | > 12.5 µM | 2 | 2 | Non-Toxic | > 10 µM | > 10 µM | > 10 µM | > 10 µM | Not Active | Not Active |  |  |  |  |  | inhibition (INH) [11]: Not Active
CN(C)c1nccn2c(-c3ccnc(N)n3)c(-c3ccc(F)cc3)nc12 | 6.12 µM | 24.3 µM | 6.9 | 4.1 | 6.55 µM | 9.97 µM | 15.2 | 10 | Non-Toxic |  |  |  |  |  |  | 0.042 µM | > 10 µM | Not Active | Not Active | Not Active | 
CSc1nccc(-c2c(-c3ccccc3)nc3c(N(C)C)nccn23)n1 | 5.99 µM | 45.6 µM | 5.6 | 1.8 | 12.5 µM | 17.6 µM | 6.5 | 4.6 | Non-Toxic |  |  |  |  |  |  | 3.5 µM | > 10 µM | Not Active | Not Active | Not Active | 
CSc1nccc(-c2c(-c3ccccc3)nc3c(Cl)nccn23)n1 | 3.2 µM | 17.7 µM | 15.8 | 1.9 | 1.93 µM | 9.82 µM | 17.3 | 3.4 | Non-Toxic |  |  |  |  |  |  | 5 µM | > 10 µM | Not Active | Not Active | Not Active | 
CSc1nccc(-c2c(-c3ccc(F)cc3)nc3c(N(C)C)nccn23)n1 | 12.5 µM | 63.5 µM | 2.9 | 1.1 | 6.2 µM | 10.4 µM | 10.8 | 6.4 | Non-Toxic |  |  |  |  |  |  | 1 µM | > 10 µM | Not Active | Not Active | Not Active | 
CSc1nccc(-c2c(-c3ccc(F)cc3)nc3c(N)nccn23)n1 | > 12.5 µM | > 12.5 µM | > 0.9 | 1.5 | > 12.5 µM | > 12.5 µM | 1.5 | 1.5 | Non-Toxic |  |  |  |  |  |  | 0.65 µM | > 10 µM | Not Active | Not Active |  | IC50 [16]: 2 µM
